Source: ChEMBL document CHEMBL4130535, “Aquilanols A and B, Macrocyclic Humulene-Type Sesquiterpenoids from the Agarwood of Aquilaria malaccensis” (2017)

Tests used:
Staphylococcus aureus = assay: Antibacterial activity against Staphylococcus aureus ATCC 25923 after 24 hrs; type: functional; conditions: ATCC 25923, 24 h
In short: (§1)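 MIC determination, following a previously reported method, against the listed Gram-positive and Gram-negative ATCC strains.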

Enterococcus faecalis = assay: Antibacterial activity against Enterococcus faecalis ATCC 19433 after 24 hrs; type: functional; conditions: ATCC 19433, 24 h; in short: as §1
Enterococcus faecium = assay: Antibacterial activity against Enterococcus faecium ATCC 19434 after 24 hrs; type: functional; conditions: ATCC 19434, 24 h; in short: as §1
Salmonella typhimurium = assay: Antibacterial activity against Salmonella enterica ATCC 14028 after 24 hrs; type: functional, Salmonella enterica subsp. enterica serovar Typhimurium; conditions: ATCC 14028, 24 h; in short: as §1
Klebsiella pneumoniae = assay: Antibacterial activity against Klebsiella pneumoniae ATCC 10031 after 24 hrs; type: functional; conditions: ATCC 10031, 24 h; in short: as §1
Escherichia coli = assay: Antibacterial activity against Escherichia coli ATCC 25922 after 24 hrs; type: functional; conditions: ATCC 25922, 24 h; in short: as §1
Aspergillus fumigatus = assay: Antifungal activity against Aspergillus fumigatus HIC 6094 after 48 to 72 hrs; type: functional
In short: (§2)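 MIC determination, following a previously reported method, against the listed fungal strains, with amphotericin B as the positive control.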

Trichophyton rubrum = assay: Antifungal activity against Trichophyton rubrum NBRC 9185 after 48 to 72 hrs; type: functional; in short: as §2
[1] = tested on: Trichophyton mentagrophytes; assay: Antifungal activity against Trichophyton mentagrophytes IFM 40996 after 48 to 72 hrs; type: functional; in short: as §2
Candida albicans = assay: Antifungal activity against Candida albicans ATCC 10231 after 48 to 72 hrs; type: functional; in short: as §2

Measured: MIC

C/C1=C/CC/C(CO)=C/CC(C)(C)/C=C/C1
430 to 580 µM: all assays above

C=C1C2C[C@H]3[C@@H](C)CC[C@@]3(C(C)=CC2=O)[C@@H]1O
430 to 580 µM: all assays above

C=C1[C@@H](O)[C@]23CC[C@H](C)[C@@H]2C[C@@]1(O)C(=O)C=C3C
430 to 580 µM: all assays above

COC(=O)[C@@]1(C)[C@]2(C)CC(=O)[C@@]1(O)CC1=C2C(=O)C[C@@H]1C
430 to 580 µM: all assays above

C[C@H]1CC=C2[C@H]1C[C@]1(O)C(=O)C[C@@]2(C)[C@]1(C)C=O
430 to 580 µM: all assays above

CC1(C)C/C=C2/CCC(O)C(C)(CC3OC31)OC2 (racemic)
430 to 580 µM: all assays above

COC(=O)[C@H]1C[C@]23CC[C@H](C)[C@@H]2C[C@@]1(O)C(=O)C=C3C
430 to 580 µM: all assays above

CC1(C)/C=C/C[C@@]2(C)OC/C(=C\C1)CC[C@@H]2O
430 to 580 µM: all assays above

C[C@H]1CC=C2[C@H]1C[C@]1(O)C(=O)C[C@@]2(C)[C@]1(C)CO
430 to 580 µM: all assays above
